In ChEMBL document CHEMBL1121934, “2,3-dihydro and carbocyclic analogues of tryptamines: interaction with serotonin receptors” (J Med Chem, 1982):

biological target: 5-hydroxytryptamine receptor 2B (Rattus norvegicus, UniProt P30994); assay: The binding affinity to 5-hydroxytryptamine 2B receptor of rat fundus; details: read-out: pA2 (converted)
Method in brief: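 Isolated rat stomach fundus strip preparation. After a 1-h equilibration, 5-HT oxalate dose-response curves (9–11 increasing concentrations) were run without and with 4–5 increasing concentrations of test compound. Apparent affinity was expressed as pA2 by Arunlakshana–Schild analysis, with linear regression giving both pA2 and Schild plot slope.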

Chain of 5-hydroxytryptamine receptor 2B (P30994 whole entry): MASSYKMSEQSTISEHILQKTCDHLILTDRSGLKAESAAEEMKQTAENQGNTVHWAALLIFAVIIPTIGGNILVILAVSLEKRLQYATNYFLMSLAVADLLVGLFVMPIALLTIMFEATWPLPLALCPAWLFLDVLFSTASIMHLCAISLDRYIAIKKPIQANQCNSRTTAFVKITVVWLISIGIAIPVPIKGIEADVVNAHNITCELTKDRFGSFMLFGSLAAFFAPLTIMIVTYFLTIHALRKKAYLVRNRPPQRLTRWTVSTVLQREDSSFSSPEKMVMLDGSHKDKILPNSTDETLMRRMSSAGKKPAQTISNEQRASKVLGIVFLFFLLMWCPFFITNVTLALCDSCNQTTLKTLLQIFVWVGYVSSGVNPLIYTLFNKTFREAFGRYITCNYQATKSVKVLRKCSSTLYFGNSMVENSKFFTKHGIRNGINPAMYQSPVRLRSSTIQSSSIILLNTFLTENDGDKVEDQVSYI

`NC1CCc2ccccc2C1` (stereo not drawn) and `NCCC1CCc2ccccc21` (racemic) are within 1.5-fold of each other in Kb: 2.45 µM for the first, 2.51 µM for the second.

First: NCCc1c[nH]c2ccccc12 [TRYPTAMINE]
Second: CNCCc1c[nH]c2ccccc12
The Kb of the first is 2-fold lower: 0.537 µM for the first, 1.07 µM for the second.

First: CN(C)CCNc1ccccc1
Second: CN(C)CCCc1ccccc1
The Kb of the first is 8.5-fold lower: 0.955 µM for the first, 8.13 µM for the second.

Going from `CN(C)CCC(=O)c1ccccc1` to `CN(C)CCC1=CCc2ccccc21`, the Kb falls from 4.79 µM to 2.09 µM (2.3-fold).

`CNCCC1CCc2ccccc21` (racemic) and `CN(C)CCC1CCc2ccccc21` (racemic) are within 1.5-fold of each other in Kb: 4.27 µM for the first, 4.57 µM for the second.

Compared with `COc1ccc2c(c1)C(CCN(C)C)CN2` (racemic), `CN(C)CCC1CNc2ccccc21` (racemic) is 11-fold higher in Kb: 0.182 µM for the first, 2.09 µM for the second.

`CNCCC1CCc2ccccc21` (stereo in doubt; 4d) was tested, and the Kb was 2.19 µM.
